Data on 2 compounds can be found in ChEMBL document CHEMBL1781902, “Anticancer properties of an important drug lead podophyllotoxin can be efficiently mimicked by diverse heterocyclic scaffolds accessible via one-step synthesis” (2011).

The source made the active and inactive calls. The rule behind the calls is not given here.

In experiment [1] the test system is HeLa. As to the kind of experiment: Antimitotic activity in human HeLa cells assessed as visible deffect in microtubule organization at 5 nM after 3 hrs by inverted microscopic analysis. It is filed as functional, cell-based. The procedure, abridged: (§1)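 HeLa cells in DMEM with 10% fetal calf serum, pyruvate, bicarbonate and PSF were treated 3 h with compound solubilized in DMSO and prediluted in medium, or with 0.1% DMSO carrier. Cells were fixed in methanol at −20°C and blocked 1 h in PBS-5% BSA. They were stained overnight at 4°C for tubulin, Hec1 and Hoechst 33342, then imaged by epifluorescence with structured illumination.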

Experiment [2] concerns HeLa. As to the kind of experiment: Antiproliferative activity against human HeLa cells after 48 hrs by MTT assay. It is filed as functional. The procedure, abridged: (§2)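 Cells were seeded at 2 × 10^4 cells/mL, allowed to adhere 24 h, then exposed 48 h to a concentration series, with DMSO as control. MTT was added for 2 h at 37 °C, formazan dissolved in DMSO and OD read at 490 nm. GI50 is the concentration giving 50% viability loss versus DMSO; 8 replicates, at least two independent experiments, ± SD.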
Background: Tetrazolium assays rely on reduction of a dye to a coloured formazan, in cell work by metabolically active cells.

The next experiment has as its system MCF7. As to the kind of experiment: Antiproliferative activity against human MCF7 cells after 48 hrs by MTT assay. It is filed as functional. The following applies: MCF7, 48 h. In short, it runs like this: as §2
For experiment [3], the system named is HeLa. As to the kind of experiment: Antimitotic activity in human HeLa cells assessed as disruption of interphase microtubule organization at 10 uM after 3 hrs by inverted microscopic analysis. It is filed as functional, cell-based. In short, it runs like this:
as §1

Another experiment concerns Jurkat. As to the kind of experiment: Induction of apoptosis in human Jurkat cells assessed as cleavage of caspase 3 substrate DEVD-p-nitroanaline 2 hrs by spectrophotometric analysis. It is filed as functional, cell-based. In short, it runs like this:
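Jurkat cells (RPMI-1640, 10% FBS) were treated at 0.1, 0.5 and 1 μM alongside DMSO control. Lysates from 1 × 10^6 cells were normalized by BCA protein assay, then incubated with DEVD-pNA substrate for 2 h at 37 °C. Read at 405 nm and expressed relative to DMSO set as one. Quadruplicates, repeated at least twice.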

The subject of experiment [4] is HeLa. The experiment in a line: Antimitotic activity in human HeLa cells assessed as visible deffect in mitotic spindle formation at 10 uM after 3 hrs by inverted microscopic analysis. It is filed as functional, cell-based. The procedure, abridged:
as §1

Another experiment is filed under the species Bos taurus. As to the kind of experiment: Inhibition of purified bovine tubulin polymerization assessed as microtubule destabilization at 25 uM after 20 mins by fluorescence spectrophotometric analysis. In short, it runs like this: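 Purified bovine tubulin was incubated at 37 °C in buffer with 10% glycerol and 1 mM GTP, each agent in a separate run, against a 0.05% DMSO control. Polymerization was followed by fluorescence spectrophotometry for 20 min, reading every 15 s.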

Turning to `COc1cc2c(c(OC)c1OC)-c1ccc(OC)c(=O)cc1[C@@H](NC(C)=O)CC2`, the result with HeLa [1] was inactive.

Consider `COc1cc([C@@H]2c3cc4c(cc3[C@H](O)[C@H]3COC(=O)[C@H]23)OCO4)cc(OC)c1OC` [PODOFILOX], for which the GI50 (in general, the concentration that inhibits growth by half) in the experiment on HeLa [2] came out at 20 nM; with MCF7, 10 nM. Also, the result in the experiment on HeLa [3] was inactive. Also, the outcome with Jurkat and in the experiment on HeLa [4] was Active. Besides, the inhibition result in the experiment listed under Bos taurus was “Active”.
